Screening results from PubChem BioAssay.
This is a sample that favours compounds with a hit; in the whole collection about 1.9% have one here.
NPY-Y1 PAM-ag – potentiates or activates human NPY-Y1 receptor. P25929. NPY-Y1 expressing cells, potentiator/agonist activation. activation, % at 3.6 µM. 220,000 compounds, 0.37% hits. AID 1304; in the data active = activation above about 33%, passing the limit was not always enough;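 also: cells stimulated with NPY at EC10 then isoproterenol at EC100; 0% = low agonist plus stimulus and 100% = saturating agonist plus stimulus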
Target sequence (P25929 whole entry, looked up): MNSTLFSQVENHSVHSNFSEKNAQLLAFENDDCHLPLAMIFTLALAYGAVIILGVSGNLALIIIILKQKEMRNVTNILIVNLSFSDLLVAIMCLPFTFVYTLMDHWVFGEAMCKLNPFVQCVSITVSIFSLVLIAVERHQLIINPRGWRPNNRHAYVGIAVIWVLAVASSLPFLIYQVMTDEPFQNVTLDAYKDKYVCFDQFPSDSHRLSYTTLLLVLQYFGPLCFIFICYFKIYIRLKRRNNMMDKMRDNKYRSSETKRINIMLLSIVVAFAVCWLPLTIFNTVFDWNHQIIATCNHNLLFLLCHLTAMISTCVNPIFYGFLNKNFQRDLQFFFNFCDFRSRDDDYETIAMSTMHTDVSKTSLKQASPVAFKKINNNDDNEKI
NPY2 pot ag – potentiators or agonists of human neuropeptide Y receptor Y2 | P49146 | cells expressing NPY-Y2, potentiator/agonist read-out | activation, % at 3.6 µM | 220,000 compounds, 0.45% hits; in the data active = activation above about 27%;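 also: cells stimulated with NPY near EC25 plus isoproterenol at EC100; 0% = vehicle plus submaximal agonist and 100% = vehicle plus saturating agonist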
NPY-Y2 antag – blocks the human neuropeptide Y Y2 receptor; 140,000 compounds, 0.99% hits; NPY-Y2 expressing cells, antagonist mode; P49146; AID 793; inhibition, % at 2.7 µM; in the data active = inhibition above about 17%;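 also: 0% = vehicle with agonist challenge and 100% = reference antagonist with challenge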
NPY Y1 blocker – NPY-Y1 (human) receptor antagonism. 200,000 compounds, 1% hits. inhibition, % at 3.6 µM. HEK293-CNG Y1 cells, membrane potential fluorescence; NPY at EC95, then isoproterenol. AID 1040;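 active = inhibition above the campaign mean inhibition of all tested compounds plus 3 SD, cut at about 20% in these data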;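 also: 0% = DMSO wells given NPY plus isoproterenol and 100% = isoproterenol alone without NPY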
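material = HEK293 cells with Y1 receptor plus CNG channel | also added = NPY 25 nM then isoproterenol 1 µM plus Ro 20-1724 25 µM | schedule = dye 3 h, compound 60 min room temperature, stimulation 45 min | measured by = membrane potential fluorescence | benchmarks = high control isoproterenol alone, low control NPY with isoproterenol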
NPY-Y2 confirm – human NPY-Y2 potentiation or agonism, confirmation; activation, % at 3.6 µM; shares compounds with NPY2 pot ag; cell-based NPY-Y2 potentiator/agonist assay; 450 compounds, 20% hits; in the data active = activation above about 33%
NPY-Y1 potentiator – NPY-Y1 potentiation or agonism as NPY-Y2 counter-screen; shares compounds with NPY2 pot ag; 450 compounds, 20% hits; AID 1651; activation, % at 3.6 µM; Y1 HEK293-CNG cells, membrane potential fluorescence; in the data active = activation above about 45%;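 also: cells stimulated with submaximal NPY then isoproterenol with phosphodiesterase inhibitor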
NPY-Y1 ag 2 – activates human NPY-Y1, counter-screen for NPY-Y2 potentiators; shares compounds with NPY2 pot ag; HEK293 Y1-CNGC, membrane potential fluorescence, agonism; activation, % at 3.6 µM; 450 compounds, 37% hits;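 active = activation above the mean of DMSO-only control wells plus 3 SD, cut at about 18% in these data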;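 also: cells stimulated with 1 µM isoproterenol plus the PDE inhibitor Ro 20-1724; 0% = isoproterenol with DMSO and no NPY and 100% = 40 nM NPY; Y1 agonists lower the membrane potential dye signal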
CNGC inh – cyclic nucleotide gated channel inhibition as counter-screen; shares compounds with NPY2 pot ag; HEK293-CNG parental, isoproterenol cAMP, membrane potential fluorescence; inhibition, % at 3.6 µM; 450 compounds, 32% hits;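 active = inhibition above the control-well mean plus 3 SD of those wells, cut at about 22% in these data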;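 also: 0% = DMSO with isoproterenol and 100% = DMSO without isoproterenol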
Y2 agonist ctr – NPY-Y2 agonism, counter-screen for Y2 potentiators. HEK293 Y2/CNGC cells, membrane potential fluorescence, agonist mode. 450 compounds, 56% hits. AID 1710. shares compounds with NPY2 pot ag. activation, % at 3.6 µM;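 active = activation above the mean of solvent-only control wells plus 3 SD, cut at about 10% in these data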;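 also: cells stimulated by isoproterenol with no NPY added so direct agonism is tested; 0% = DMSO with isoproterenol alone and 100% = NPY at EC100 plus isoproterenol; agonism lowers probe fluorescence through less cAMP and CNG channel opening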
The depositor's hits bear a star.

For O=C(COC(=O)c1ccco1)Nc1nc2ccc([N+](=O)[O-])cc2s1 the results were NPY-Y1 PAM-ag 30, NPY2 pot ag 42*, NPY-Y2 confirm 31, NPY-Y1 potentiator 50*, NPY-Y1 ag 2 53*, CNGC inh 40* and Y2 agonist ctr 49*.
Screening Nc1c(-c2ccccc2)c(CSc2nc3ccccc3[nH]2)nn1-c1cccc(Cl)c1 returned NPY-Y1 PAM-ag 7, NPY2 pot ag 32*, NPY-Y2 antag -1, NPY Y1 blocker 5, NPY-Y2 confirm 39*, NPY-Y1 potentiator 36, NPY-Y1 ag 2 36*, CNGC inh 28* and Y2 agonist ctr 57*.
For Cc1ccc(C(=O)Nc2ccnc(-c3ccncc3)n2)cc1 the results were NPY-Y1 PAM-ag -3, NPY2 pot ag -2 and NPY Y1 blocker 1.
Screening COc1cc(OC)cc(C(=O)NC(=S)Nc2ccc(NC(=O)c3ccco3)cc2)c1 returned NPY-Y1 PAM-ag -18, NPY2 pot ag -12, NPY-Y2 antag 2 and NPY Y1 blocker 0.
For COCCc1ccc(OCC(O)CNC(C)C)cc1 (stereo not given) the results were NPY-Y1 PAM-ag 57, NPY2 pot ag 65*, NPY-Y2 antag 0, NPY Y1 blocker -7, NPY-Y2 confirm 38*, NPY-Y1 potentiator 39, NPY-Y1 ag 2 34*, CNGC inh 8 and Y2 agonist ctr 28*.
`Cc1ccc(-n2c(C(C)C)nc3oc4ccccc4c(=O)c3c2=O)cc1` gave NPY-Y1 PAM-ag 2 and NPY2 pot ag -18.
Screening CCOC(=O)c1[nH]c2ccccc2c1NC(=O)c1ccc(S(=O)(=O)N2CCCCC2)cc1 returned NPY-Y1 PAM-ag -19, NPY2 pot ag 16, NPY-Y2 antag 0 and NPY Y1 blocker 6.
c1ccc(CN(Cc2ccccc2)c2nn[nH]n2)cc1 was read as NPY-Y1 PAM-ag -16, NPY2 pot ag -5 and NPY Y1 blocker 4.
CC(C)(C)c1ccc(OCC(O)CNC(=O)c2ccccc2C(=O)O)cc1 (stereo not given) was read as NPY-Y1 PAM-ag -54, NPY2 pot ag -11, NPY-Y2 antag 6 and NPY Y1 blocker 16.
For Cc1cc(=O)cc(C)n1-c1ccc(F)cc1F the results were NPY-Y1 PAM-ag -15, NPY2 pot ag -1 and NPY Y1 blocker 3.
`CCOc1ccccc1NC(=O)CN(c1ccc(OC)cc1OC)S(=O)(=O)c1ccccc1[N+](=O)[O-]` gave NPY-Y1 PAM-ag 17, NPY2 pot ag -2 and NPY Y1 blocker 1.
`CC(C)(C)c1nn(-c2ccccc2)c2[nH]c(=O)c(CNCc3ccco3)cc12` gave NPY-Y1 PAM-ag 47, NPY2 pot ag 10, NPY-Y2 antag 3 and NPY Y1 blocker -3.
`CCOC(=O)c1c(C)n(C)c2ccc(O)c(CN3CCN(C)CC3)c12` gave NPY-Y1 PAM-ag -13, NPY2 pot ag -2, NPY-Y2 antag 4 and NPY Y1 blocker 5.
Screening Cc1[nH]c2ccccc2c1C(Nc1nccs1)c1ccncc1 (stereo not given) returned NPY-Y1 PAM-ag -8, NPY2 pot ag 27*, NPY-Y2 antag 1, NPY Y1 blocker 6, NPY-Y2 confirm -5, NPY-Y1 potentiator 3, NPY-Y1 ag 2 -11, CNGC inh -4 and Y2 agonist ctr -8.
Screening CC12CN3CC(C)(CN(C1)C3c1ccccc1F)C2 (stereo not given) returned NPY-Y1 PAM-ag 8 and NPY2 pot ag -3.
O=C(CS(=O)(=O)c1ccccc1)N1CCc2ccccc21 was read as NPY-Y1 PAM-ag 28, NPY2 pot ag 34*, NPY Y1 blocker 1, NPY-Y2 confirm -5, NPY-Y1 potentiator -4, NPY-Y1 ag 2 -4, CNGC inh 1 and Y2 agonist ctr 3.
Screening CC(C)NCC(O)COc1ccc(CC(N)=O)cc1 (stereo not given) returned NPY-Y1 PAM-ag 14, NPY2 pot ag 15, NPY-Y2 antag 2 and NPY Y1 blocker -1.
N#C/C(=N\Nc1ccc(Cl)cc1)C(N)=S was read as NPY-Y1 PAM-ag 38, NPY2 pot ag 54*, NPY-Y2 confirm 2, NPY-Y1 potentiator -5, NPY-Y1 ag 2 -9, CNGC inh -6 and Y2 agonist ctr 3.
Brc1ccccc1OCCOCCOc1cccc2cccnc12 was read as NPY-Y1 PAM-ag -16, NPY2 pot ag -29, NPY-Y2 antag 7 and NPY Y1 blocker 8.
For Cc1[nH]c2ccccc2c1C(=O)CSc1ccc(Cl)cc1 the results were NPY-Y1 PAM-ag 10, NPY2 pot ag -14 and NPY Y1 blocker -1.
For COc1cccc(N2CCN(c3ncnc4c3[nH]c3ccc(F)cc34)CC2C)c1 (stereo not given) the results were NPY-Y1 PAM-ag -25, NPY2 pot ag 39*, NPY-Y2 antag 8, NPY Y1 blocker 57*, NPY-Y2 confirm -4, NPY-Y1 potentiator -27, NPY-Y1 ag 2 -40, CNGC inh -41 and Y2 agonist ctr 8.
Screening Cc1cccc(C)c1Nc1c(-c2ccc(N3CCOCC3)cc2)nc2ncccn12 returned NPY-Y1 PAM-ag 36, NPY2 pot ag 43*, NPY-Y2 antag -5, NPY Y1 blocker -4, NPY-Y2 confirm 91*, NPY-Y1 potentiator 111*, NPY-Y1 ag 2 96*, CNGC inh 83* and Y2 agonist ctr 97*.
Cc1ccc2[nH]c(=O)c(CNC(C)C)cc2c1 was read as NPY-Y1 PAM-ag 29, NPY2 pot ag 99*, NPY-Y2 antag 0, NPY Y1 blocker -1, NPY-Y2 confirm 1, NPY-Y1 potentiator 4, NPY-Y1 ag 2 -6, CNGC inh 2 and Y2 agonist ctr 8.
Screening COC(=O)COc1ccc(S(=O)(=O)N2CCN(c3ccccc3)CC2)cc1 returned NPY-Y1 PAM-ag 28, NPY2 pot ag 30*, NPY Y1 blocker -9, NPY-Y2 confirm 15, NPY-Y1 potentiator 16, NPY-Y1 ag 2 -4, CNGC inh -4 and Y2 agonist ctr -1.
For Cc1ccccc1Nc1c(-c2ccncc2)nc2ccc(Br)cn12 the results were NPY-Y1 PAM-ag 31, NPY2 pot ag 47*, NPY-Y2 antag 0, NPY Y1 blocker -1, NPY-Y2 confirm 71*, NPY-Y1 potentiator 76*, NPY-Y1 ag 2 58*, CNGC inh 53* and Y2 agonist ctr 70*.
Cc1cc(OCC(O)CN2CCN(C)CC2)ccc1C(C)C (stereo not given) was read as NPY-Y1 PAM-ag -20, NPY2 pot ag 2, NPY-Y2 antag 0 and NPY Y1 blocker 5.
